Drawing on ChEMBL document CHEMBL3045615, “Synthesis and herbicidal evaluation of novel 3-[(alpha-hydroxy-substituted)benzylidene]pyrrolidine-2,4-diones” (J Agric Food Chem, 2005), this text covers inhibition for ten molecules.

Format in all cases: functional
The subject of test [1] is Digitaria sanguinalis. The test can be described thus: Herbicidal activity against Digitaria sanguinalis (hairy crabgrass) assessed as inhibition in green house at 375 g/ha pre-emergence treatment measured after 15 days. The conditions noted are these: 360 h. The procedure, abridged: (§1)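 Greenhouse pot test. Two replicates per treatment. Control was the same amount of water, N,N-dimethylformamide and Tween 20. Fresh weights were taken 15 days after treatment, and percentage inhibition was calculated relative to controls.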

Test [2] relates to Amaranthus retroflexus. Kind of test: Herbicidal activity against Amaranthus retroflexus assessed as inhibition in green house at 1500 g/ha post-emergence treatment measured after 15 days. The note with it: 360 h. Summed up:
as §1

Test [3] has as its system Brassica rapa subsp. oleifera. The test can be described thus: Herbicidal activity against Brassica rapa subsp. oleifera assessed as inhibition in green house at 1500 g/ha pre-emergence treatment measured after 15 days. The note with it: 360 h. Summed up:
as §1

Test [4] deals with Brassica rapa subsp. oleifera. The test can be described thus: Herbicidal activity against Brassica rapa subsp. oleifera assessed as inhibition of root growth at 10 ug/ml at 28 +/- 1 degC measured after 65 hr by root test. Summed up: (§2)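 Rape seeds were presoaked 4 h in distilled water. About 15 seeds were placed per 6-cm Petri plate on filter paper pre-wetted with 2 mL inhibitor solution. Plates germinated in the dark for 65 h at 28 ± 1 °C. Root length of 10 roots per plate was measured and averaged. Result expressed as percentage inhibition.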

The subject of test [5] is Brassica rapa subsp. oleifera. The test can be described thus: Herbicidal activity against Brassica rapa subsp. oleifera assessed as inhibition of root growth at 100 ug/ml at 28 +/- 1 degC measured after 65 hr by root test. The procedure, abridged:
as §2

In test [6] the test system is Brassica rapa subsp. oleifera. The test can be described thus: Herbicidal activity against Brassica rapa subsp. oleifera assessed as inhibition in green house at 1500 g/ha post-emergence treatment measured after 15 days. The conditions noted are these: 360 h. The procedure, abridged: as §1
The test system of test [7] is Echinochloa crus-galli. Kind of test: Herbicidal activity against Echinochloa crus-galli (barnyard grass) assessed as inhibition of seedling growth at 100 ug/ml at 28 +/- 1 degC measured after 65 hr by cup test.
Test [8] has as its system Amaranthus retroflexus. Kind of test: Herbicidal activity against Amaranthus retroflexus assessed as inhibition in green house at 1500 g/ha pre-emergence treatment measured after 15 days. The conditions noted are these: 360 h. The procedure, abridged: as §1
Test [9] concerns Digitaria sanguinalis. Kind of test: Herbicidal activity against Digitaria sanguinalis (hairy crabgrass) assessed as inhibition in green house at 750 g/ha pre-emergence treatment measured after 15 days. The note with it: 360 h. Summed up: as §1
Test [10] deals with Echinochloa crus-galli. The test can be described thus: Herbicidal activity against Echinochloa crus-galli (barnyard grass) assessed as inhibition in green house at 750 g/ha pre-emergence treatment measured after 15 days. The conditions noted are these: 360 h. Summed up:
as §1

Test [11] has as its system Echinochloa crus-galli. Kind of test: Herbicidal activity against Echinochloa crus-galli (barnyard grass) assessed as inhibition in green house at 375 g/ha pre-emergence treatment measured after 15 days. The conditions noted are these: 360 h. The procedure, abridged:
as §1

The test system of test [12] is Echinochloa crus-galli. The test can be described thus: Herbicidal activity against Echinochloa crus-galli (barnyard grass) assessed as inhibition in green house at 1500 g/ha pre-emergence treatment measured after 15 days. The conditions noted are these: 360 h. Summed up: as §1
Test [13] concerns Echinochloa crus-galli. Kind of test: Herbicidal activity against Echinochloa crus-galli (barnyard grass) assessed as inhibition in green house at 1500 g/ha post-emergence treatment measured after 15 days. The conditions noted are these: 360 h. Summed up: as §1
Test [14] deals with Echinochloa crus-galli. The test can be described thus: Herbicidal activity against Echinochloa crus-galli (barnyard grass) assessed as inhibition of seedling growth at 10 ug/ml at 28 +/- 1 degC measured after 65 hr by cup test.
In test [15] the test system is Digitaria sanguinalis. The test can be described thus: Herbicidal activity against Digitaria sanguinalis (hairy crabgrass) assessed as inhibition in green house at 93.75 g/ha pre-emergence treatment measured after 15 days. The conditions noted are these: 360 h. The procedure, abridged:
as §1

Test [16] concerns Digitaria sanguinalis. The test can be described thus: Herbicidal activity against Digitaria sanguinalis (hairy crabgrass) assessed as inhibition in green house at 1500 g/ha post-emergence treatment measured after 15 days. The note with it: 360 h. Summed up:
as §1

For test [17], the system named is Echinochloa crus-galli. Kind of test: Herbicidal activity against Echinochloa crus-galli (barnyard grass) assessed as inhibition in green house at 93.75 g/ha pre-emergence treatment measured after 15 days. The conditions noted are these: 360 h. Summed up: as §1
The test system of test [18] is Digitaria sanguinalis. The test can be described thus: Herbicidal activity against Digitaria sanguinalis (hairy crabgrass) assessed as inhibition in green house at 1500 g/ha pre-emergence treatment measured after 15 days. The conditions noted are these: 360 h. The procedure, abridged:
as §1

Test [19] deals with Digitaria sanguinalis. Kind of test: Herbicidal activity against Digitaria sanguinalis (hairy crabgrass) assessed as inhibition in green house at 187.5 g/ha pre-emergence treatment measured after 15 days. The conditions noted are these: 360 h. The procedure, abridged:
as §1

Test [20] relates to Echinochloa crus-galli. Kind of test: Herbicidal activity against Echinochloa crus-galli (barnyard grass) assessed as inhibition in green house at 187.5 g/ha pre-emergence treatment measured after 15 days. The note with it: 360 h. The procedure, abridged:
as §1

Take `Cc1ccccc1/C(O)=C1\C(=O)CN(C(C)C)C1=O`: the inhibition at 375 g/ha was 30% in test [1] and 43% in test [11]. Further, the inhibition at 1500 g/ha in [2] stood at 0%; in test [3], 0%; in test [6], 44%; in test [8], 50%; in [12], 84%; in test [13], 76%. The inhibition at 10 µg/mL in [4] is 15%; in [14] it was 77%. In addition, the inhibition at 100 µg/mL in test [5] is 62%; in [7], 77%. Besides, the inhibition at 750 g/ha stood at 66% in [9] and 68% in [10].

For the molecule `COc1ccc(/C(O)=C2\C(=O)CN(C(C)(C)C)C2=O)cc1`, the inhibition at 375 g/ha in [1] came out at 8%; in test [11], 0%. The inhibition at 1500 g/ha came out at 0% in test [2]; 21% in test [3]; 0% in test [6]; 23% in test [8]; 93% in test [12]; 66% in [13]. Further, the inhibition at 10 µg/mL in [4] is 5%; in [14] it was 79%. Besides, the inhibition at 100 µg/mL in [5] is 78%; in [7] it was 80%. Further, the inhibition at 750 g/ha in [9] is 58%; in test [10] it was 73%.

Regarding `CCOc1ccc(/C(O)=C2\C(=O)CN(C(C)C)C2=O)cc1`, the inhibition at 375 g/ha in test [1] and in test [11] was 94% in each case. For the same molecule, the figures for the inhibition at 93.75 g/ha in [15] and in test [17] were 22% and 8%, respectively. In addition, the inhibition at 1500 g/ha in test [16] is 0%; in test [2], 0%; in test [3], 0%; in test [6], 0%; in [8], 0%; in test [18], 98%. The inhibition at 1500 g/ha in test [12] worked out at 100%; in test [13] it was 19%. Besides, the inhibition at 10 µg/mL turned out to be 8% in test [4] and 79% in test [14]. The inhibition at 100 µg/mL in test [5] was found to be 82%; in [7], 80%. The inhibition at 750 g/ha in test [9] was determined as 96%; in test [10], 98%. Also, the inhibition at 187.5 g/ha was found to be 84% in [19] and 52% in test [20].

As to `COc1ccc(/C(O)=C2\C(=O)CN(C(C)C)C2=O)c(OC)c1`, the inhibition at 375 g/ha came out at 77% in [1] and 100% in [11]. For the same molecule, the inhibition at 93.75 g/ha in test [15] turned out to be 0%; in [17] it was 34%. Further, the inhibition at 10 µg/mL in [4] was 27%; in test [14] it was 78%. In addition, the inhibition at 100 µg/mL in test [5] is 69%; in test [7], 80%. Moreover, the inhibition at 750 g/ha in test [9] was 93%; in [10], 100%. For the same molecule, the figures for the inhibition at 187.5 g/ha in [19] and in test [20] were 68% and 93%, respectively.

Take `COc1ccc(/C(O)=C2\C(=O)CN(C3CC3)C2=O)cc1`: the figures for the inhibition at 375 g/ha in test [1] and in test [11] were 69% and 7%, respectively. The inhibition at 1500 g/ha in test [16] came to 0%; in test [2] it was 0%; in test [3] it was 0%; in test [6] it was 0%; in test [8], 0%; in test [18] it was 57%. Also, the values for the inhibition at 1500 g/ha in test [12] and in test [13] were 81% and 0%, respectively. Also, the inhibition at 10 µg/mL in test [4] was 35%; in test [14], 62%. The inhibition at 100 µg/mL in test [5] was determined as 70%; in test [7], 66%. Besides, the inhibition at 750 g/ha in test [9] came to 73%; in test [10], 69%.

As for `CCOc1ccc(/C(O)=C2\C(=O)CN(C3CC3)C2=O)cc1`, the values for the inhibition at 375 g/ha in test [1] and in test [11] were 33% and 13%, respectively. The inhibition at 1500 g/ha in test [16] was determined as 6%; in [2] it was 13%; in [3], 6%; in [6], 0%; in test [8], 0%; in test [18], 42%. The inhibition at 1500 g/ha in test [12] amounted to 100%; in [13] it was 0%. Besides, the inhibition at 10 µg/mL in test [4] amounted to 0%; in test [14] it was 78%. Moreover, the inhibition at 100 µg/mL was determined as 47% in test [5] and 79% in test [7]. Besides, the inhibition at 750 g/ha is 77% in [9] and 99% in test [10]. The inhibition at 187.5 g/ha worked out at 18% in test [19] and 0% in [20].

For `O=C1CN(C2CC2)C(=O)/C1=C(\O)c1cccc(Oc2ccccc2)c1`, the inhibition at 1500 g/ha in test [16] worked out at 10%; in [2], 9%; in test [3] it was 0%; in test [6], 3%; in test [8] it was 0%; in test [18], 0%. Further, the inhibition at 1500 g/ha in test [12] turned out to be 0%; in [13], 15%. Moreover, the inhibition at 10 µg/mL in [4] worked out at 28%; in test [14] it was 58%. Also, the values for the inhibition at 100 µg/mL in test [5] and in test [7] were 80% and 66%, respectively.

As to `CC(C)N1CC(=O)/C(=C(/O)c2cccc(Oc3ccccc3)c2)C1=O`, the inhibition at 1500 g/ha in test [16] turned out to be 0%; in test [2], 9%; in test [3] it was 0%; in [6], 0%; in test [8] it was 0%; in [18], 0%. Besides, the inhibition at 1500 g/ha in [12] and in [13] was 0% throughout. For the same molecule, the inhibition at 10 µg/mL in test [4] was determined as 0%; in test [14], 57%. The inhibition at 100 µg/mL in test [5] was determined as 81%; in test [7], 67%.

Turning to `COc1ccc(/C(O)=C2\C(=O)CN(C3CC3)C2=O)cc1OC`, the inhibition at 1500 g/ha in test [16] was 0%; in test [2], 0%; in test [3], 0%; in test [6], 0%; in [8] it was 0%; in [18] it was 11%. Also, the values for the inhibition at 1500 g/ha in [12] and in test [13] were 0% and 3%, respectively. The inhibition at 10 µg/mL is 69% in test [4] and 0% in test [14]. In addition, the inhibition at 100 µg/mL in [5] was 72%; in test [7] it was 65%.

For the molecule `CS(=O)(=O)c1ccc(C(=O)C2C(=O)CCCC2=O)c(Cl)c1` [SULCOTRIONE], the inhibition at 375 g/ha in test [1] and in test [11] was 100% each time. Also, the inhibition at 93.75 g/ha in test [15] came to 100%; in test [17], 70%. In addition, the inhibition at 750 g/ha in [9] and in test [10] was 100% throughout. Besides, the inhibition at 187.5 g/ha in test [19] was determined as 100%; in [20] it was 93%.

What is called inhibition is the drop in the measured response relative to a control, in per cent.
